Screens from PubChem BioAssay.
beta cell repl – induces beta-cell replication in MIN6 cells; MIN6 cells proliferation, ATPlite luminescence, 48 h; cells starved in 0.2% serum; 100% = growth in 10% serum; proliferation, % at 10 µM; 330,000 compounds, 0.29% hits;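 active means compounds whose signal lies at least 3.5 SD above the mean of all wells on their plate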
DAGLB inh – diacylglycerol lipase beta (human) inhibition; Q8NCG7; 340,000 compounds, 0.059% hits; inhibition, % at 5.17 µM; HEK293T DAGLB membrane lysate, EnzChek fluorogenic substrate; AID 504411; in the data active means inhibition above about 34%
CendR NRP1 mod – modulators of CendR peptide binding to human neuropilin-1. AID 602438. inhibition, % at 25 µM. FAM-RPARPAR peptide binding to NRP-1, fluorescence polarization. O14786. 360,000 compounds, 0.85% hits;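 active means inhibition or corrected inhibition above about 18%, plus a signal ratio from 0.5 to 1.5, limit read from the data, passing the limit was not always enough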
SENP1 inh – blocks the human SENP1 SUMO protease catalytic domain; recombinant SENP1 catalytic domain, CyPet-SUMO1-YPet FRET cleavage; Q9P0U3; AID 624204; 360,000 compounds, 0.21% hits; inhibition, % at 10 µM;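 active means inhibition at least 30% at 10 µM, raw YFP signal under a set limit, fluorescence ratio 0.5 to 1.5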
Target sequence (Q9P0U3 419-644 limits assumed): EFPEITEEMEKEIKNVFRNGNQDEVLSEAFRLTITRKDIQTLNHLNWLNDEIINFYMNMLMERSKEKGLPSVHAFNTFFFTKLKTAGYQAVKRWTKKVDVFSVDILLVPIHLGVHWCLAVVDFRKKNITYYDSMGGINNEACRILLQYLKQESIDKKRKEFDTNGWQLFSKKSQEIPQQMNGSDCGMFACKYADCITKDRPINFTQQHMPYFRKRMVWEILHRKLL
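Compound: 10 µM single point, 0.5% DMSO; Test system: hSENP1 catalytic domain, recombinant; Timing: 50 min reaction at room temperature; Technique: FRET, CFP and YFP emission; Control set: no-enzyme wells low, DMSO-plus-enzyme wells high control.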
Myeloid diff 2 – compounds promoting myeloid differentiation | calls only at 10 µM | ER-HoxA9 myeloid progenitors, lysozyme-GFP differentiation, flow cytometry | 360,000 compounds, 1% hits | AID 624256;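 active means normalized GFP-positive differentiation at or above the plate's own cutoff, the solvent-only control mean plus 3 SD; inconclusive means no clear call, values can overlap the other calls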;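 further: cells exposed to compound for four days before flow analysis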
MT1-MMP act inh – MT1-MMP (human) activation inhibition | P50281 | HT1080 RFP-PRO-GFP cells, GFP/RFP ratio fluorescence, overnight; percent of plate control window, DMSO zero | GFP/RFP ratio change, % at 20 µM | 360,000 compounds, 0.061% hits;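 active means GFP/RFP ratio change of at least 30% with cell ATP level not reduced by more than half and red fluorescence within 50% of control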
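Assay system: RFP-PRO-GFP reporter HT1080 cells; read-out basis: GFP/RFP fluorescence ratio; benchmarks: DMSO wells and RFP-L50D-GFP cells; doses: 20 µM single dose, 1% DMSO; schedule: overnight cell settling, then overnight compound exposure, 37 °C, 5% CO2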
Myeloid diff – compounds promoting myeloid differentiation; shares compounds with Myeloid diff 2; ER-HoxA9 myeloid progenitors, GFP/Mac1 double-positive flow; calls only; 2,300 compounds, 2% hits;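 active means share of green or green-and-red cells above 9 and 9% in run 1 or 4 and 3% in run 2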
GFP autofluor – flagged as fluorescent in myeloid differentiation counter-screen; shares compounds with Myeloid diff 2; ER-HoxA9 myeloid progenitors, no estrogen, GFP autofluorescence flow cytometry; vehicle wells 0%, positive control 100%; fluorescence response, % (concentration not given with the values); 2,300 compounds, 7.4% hits;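 active means over 5% cells positive for green fluorescent reporter, or over 2% positive for both it and APC stain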
Large screens that a line does not name were inactive (follow-up assays come after a bar, where shown). This is a sample that favours compounds with a hit; in the whole collection about 2.4% have one here.

Cc1ccc(C(=O)NNC(=O)CSc2nnc(-c3ccncc3)n2-c2ccc(C)cc2)cc1	none | Myeloid diff inactive | GFP autofluor inactive
COc1ccc(-c2ccnc(SCC(=O)c3ccc(OC)c(OC)c3)n2)cc1	none
COc1ccc(-c2ccc3[nH]c4c(c3c2)CCN2C[C@@H]([C@H](C)O)[C@@H](N(C)C(=O)Nc3cc(Cl)cc(Cl)c3)C[C@@H]42)cc1	Myeloid diff 2 active (no result: beta cell repl) | Myeloid diff inactive | GFP autofluor inactive
NC(=S)N/N=C/c1ccc2ccccc2c1	none
CC(C)N1CCC(n2nccc2NC(=O)c2ccc3c(c2)OCO3)CC1	none
Cc1ccc(CNc2nc(NCC3CC3)nc3ccsc23)c(C)c1	Myeloid diff 2 active (no result: beta cell repl, DAGLB inh) | Myeloid diff inactive | GFP autofluor inactive
COc1ccc(C2(C)NC(=O)N(CC(=O)NCc3ccccc3F)C2=O)cc1 (stereo unspecified)	none
COc1ccc(S(=O)(=O)Nc2ccccc2OC)cc1C	none
COc1cccc(S(=O)(=O)N2C[C@H](O)COC[C@H]3O[C@@H](CC(=O)N4CCN(C)CC4)CC[C@@H]32)c1	none (no result: beta cell repl, DAGLB inh)
COc1ccc(OC)c(Nc2nc(-c3cccs3)cs2)c1	none
COc1cc(C(=O)NCCC(=O)NCc2c(F)cc(F)cc2F)cc(OC)c1OC	none | Myeloid diff inactive | GFP autofluor inactive
O=C1NC(Cc2ccc(O)cc2)c2nc3ccc(F)cc3c(=O)n2-c2cc3ccccc3cc21 (stereo unspecified)	none (no result: beta cell repl)
CC(=O)c1c(O)c(C)c(-c2ccccc2)n(-c2ccccc2)c1=O	none
Cc1cc2ccccc2n1CCNC(=O)c1ccccc1	none
Cc1ccc(CNC(=O)c2ccc(S(=O)(=O)N3CCCCC3)cc2)cc1	none
COc1cc(/C=C2/SC(=O)NC2=O)ccc1Oc1ccc([N+](=O)[O-])cc1[N+](=O)[O-]	Myeloid diff 2 active | Myeloid diff inactive | GFP autofluor inactive
COc1ccccc1C(=O)NCCC(=O)N1CC(=O)Nc2ccccc21	Myeloid diff 2 active | Myeloid diff inactive | GFP autofluor inactive
O=C1NCN(C2CCCCC2)CN1	none (no result: beta cell repl)
Cc1cnc(C(=O)OCC(=O)N2c3ccccc3NC(=O)C2(C)C)cn1	none
CCOC(=O)[C@H]1[C@H]2COc3cc(OC)ccc3[C@@H]2N2C(=O)[C@@H](CO)NC(=O)[C@@]12C	none (no result: DAGLB inh, CendR NRP1 mod, SENP1 inh, Myeloid diff 2, MT1-MMP act inh)
Cc1cc2oc3cc(NCCC4CCCN4C)ccc3c(=O)c2cc1C (stereo unspecified)	none
COC(=O)c1cn(-c2ccccc2)nc1-c1ccccc1	none
Cc1ccc(C(=O)Nc2ccc(C(=O)N/N=C/c3ccc(C)o3)cc2)cc1	Myeloid diff 2 active | Myeloid diff inactive | GFP autofluor inactive
COC(=O)C1=C(C)Nc2nnnn2C1c1ccco1 (stereo unspecified)	none (no result: Myeloid diff 2) | Myeloid diff inactive | GFP autofluor inactive
CC(Oc1ccc(Br)cc1)C(=O)Nc1nc(-c2ccccn2)cs1 (stereo unspecified)	Myeloid diff 2 active | Myeloid diff inactive | GFP autofluor inactive
CCN(c1ccccc1)S(=O)(=O)c1ccc(OC)c(NC(=O)c2ccco2)c1	none (no result: beta cell repl)
O=C1CN(C(=O)COC(=O)CCSc2ccccc2Cl)c2ccccc2N1	Myeloid diff 2 active | Myeloid diff inactive | GFP autofluor inactive
COCc1cc(Sc2ccc(Cl)cc2)nc(-c2ccccc2)n1	none
COc1ccc(/C=C/C(=O)Nc2cc(S(=O)(=O)N3CCCCC3)ccc2N2CCCCC2)cc1OC	none
